pIC50: −log10 of the molar value. Values belong to the compound of their own block, whether it stands above or below them. Activity calls are given as the source filed them. No cut-off for these calls is given here.
Columns and labels:
HUVEC [1] = assay: Antiangiogenic activity in HUVEC assessed as inhibition of tubule network formation after 16 hrs by fluorescence microscopic technique; assay type: functional, cell-based; details: Homo sapiens
In short: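 HUVECs (passages 2–8) plated at 1.6 × 10^4 cells on polymerized Matrigel with test compound at 2.5, 5, 7.5 or 10 μM; suramin 10 μM as positive control. Incubated 16 h, 37 °C, 5% CO2. Calcein-AM stained, imaged by fluorescence microscopy at 4×, total tubule length quantified.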

HUVEC [2] = assay: Growth inhibition of HUVEC by WST-8 assay; assay type: functional, cell-based; details: Homo sapiens
In short: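 HUVECs (passages 2–8), 3 × 10^3 cells/well on collagen, adhered 12 h in EGM-2, then 12 h in EGM-2 lacking VEGF and bFGF. VEGF (1 nM) plus compound added for 72 h at 37 °C, 5% CO2. WST-8 added 2 h, absorbance at 450 nm; Ki8751 as positive control.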

[3] = molecular target: Vascular endothelial growth factor receptor 2 (Homo sapiens, UniProt P35968); assay: Inhibition of recombinant human VEGFR2
Vascular endothelial growth factor receptor 2, sequence (P35968 whole entry): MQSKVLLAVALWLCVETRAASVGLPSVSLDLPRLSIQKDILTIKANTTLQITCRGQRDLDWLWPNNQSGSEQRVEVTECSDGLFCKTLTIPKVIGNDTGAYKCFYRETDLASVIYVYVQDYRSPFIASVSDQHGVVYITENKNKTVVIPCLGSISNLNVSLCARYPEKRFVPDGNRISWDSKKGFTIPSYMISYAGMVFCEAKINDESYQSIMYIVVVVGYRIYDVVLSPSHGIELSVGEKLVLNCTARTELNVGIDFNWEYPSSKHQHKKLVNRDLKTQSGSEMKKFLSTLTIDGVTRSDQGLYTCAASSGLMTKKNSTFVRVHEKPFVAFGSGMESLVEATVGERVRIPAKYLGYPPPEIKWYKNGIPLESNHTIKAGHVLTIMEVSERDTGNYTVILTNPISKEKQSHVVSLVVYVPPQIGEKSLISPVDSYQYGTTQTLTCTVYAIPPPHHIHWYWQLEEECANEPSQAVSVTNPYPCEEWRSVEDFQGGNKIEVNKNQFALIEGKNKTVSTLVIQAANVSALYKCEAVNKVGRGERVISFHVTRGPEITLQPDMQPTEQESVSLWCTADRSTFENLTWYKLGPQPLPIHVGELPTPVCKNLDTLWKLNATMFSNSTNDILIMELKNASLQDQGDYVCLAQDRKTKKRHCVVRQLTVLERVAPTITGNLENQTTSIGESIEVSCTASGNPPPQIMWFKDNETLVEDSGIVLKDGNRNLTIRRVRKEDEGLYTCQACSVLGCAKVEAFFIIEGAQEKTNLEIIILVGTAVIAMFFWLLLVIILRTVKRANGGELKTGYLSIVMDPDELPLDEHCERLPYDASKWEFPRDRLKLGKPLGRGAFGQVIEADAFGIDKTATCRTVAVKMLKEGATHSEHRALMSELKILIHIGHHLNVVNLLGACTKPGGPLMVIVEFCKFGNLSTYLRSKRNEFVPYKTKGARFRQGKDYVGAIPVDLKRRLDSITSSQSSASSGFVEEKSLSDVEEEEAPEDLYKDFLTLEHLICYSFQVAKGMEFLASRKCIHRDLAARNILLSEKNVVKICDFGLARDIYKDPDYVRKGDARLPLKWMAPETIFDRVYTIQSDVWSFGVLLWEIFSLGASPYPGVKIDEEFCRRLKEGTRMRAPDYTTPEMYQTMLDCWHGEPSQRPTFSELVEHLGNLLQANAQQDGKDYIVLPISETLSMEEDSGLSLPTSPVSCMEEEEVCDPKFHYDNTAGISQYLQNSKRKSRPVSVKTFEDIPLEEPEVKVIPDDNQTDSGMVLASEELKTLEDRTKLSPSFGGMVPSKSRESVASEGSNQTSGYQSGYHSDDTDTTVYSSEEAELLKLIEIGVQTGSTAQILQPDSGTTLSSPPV
In short: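 Recombinant VEGFR2 tyrosine kinase activity measured by ELISA using a universal tyrosine kinase assay kit; Ki8751 as positive control.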

HUVEC [4] = assay: Antiinvasive activity in HUVEC by matrigel assay at 2.5 uM after 22 hrs by fluorescence microscopic technique; assay type: functional, cell-based; details: Homo sapiens
In short: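 HUVECs starved 5 h in serum-free EBM-2 with 0.2% BSA, then 1 × 10^5 cells with compound (2.5 or 5 μM) loaded into inserts coated with 0.2 mg/mL Matrigel. Lower chamber: EBM-2, 0.2% BSA, 20 ng/mL VEGF, 1% FBS plus compound. After 22 h at 37 °C, invaded cells calcein-AM labeled, read at 494/517 nm; mean ± SD, n = 3.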

Compound: CC(=O)CC1(O)C(=O)c2c(oc3cc(O)c(O)cc23)-c2oc3cc(O)c(O)cc3c21 (racemic)
inhibition (HUVEC [1]): inactive
pIC50 (HUVEC [2]): 4.67
pIC50 [3]: 4.28

Compound: O=C1c2oc3cc(O)c(O)cc3c2C(=O)c2oc3cc(O)c(O)cc3c21
inhibition (HUVEC [1]): Dose-dependent effect
pIC50 (HUVEC [2]): 5.47
inhibition (HUVEC [4]): Active
pIC50 [3]: 4.15

Compound: O=C1C(=O)c2c(oc3cc(O)c(O)cc23)-c2oc3cc(O)c(O)cc3c21
inhibition (HUVEC [1]): Dose-dependent effect
pIC50 (HUVEC [2]): 5.12
inhibition (HUVEC [4]): Active
pIC50 [3]: 4.49

Further compounds by rising pIC50 [3], results first:

pIC50 [3]: 4.18
Compound: CC(=O)Oc1c2oc3cc(O)c(O)cc3c2c(OC(C)=O)c2oc3cc(O)c(O)cc3c12 [POLYOZELLIN]
inhibition (HUVEC [1]): inactive
pIC50 (HUVEC [2]): 4.99

pIC50 [3]: 5.62
Compound: COc1cc2nccc(Oc3ccc(NC(=O)Nc4ccc(F)cc4F)c(F)c3)c2cc1OC
pIC50 (HUVEC [2]): 5.85

Reference: ChEMBL document CHEMBL3232747, “Potential anti-angiogenesis effects of p-terphenyl compounds from Polyozellus multiplex” (J Nat Prod, 2014)
